ChEMBL document CHEMBL1123756, “Cardiotonic agents. 5. 1,2-Dihydro-5-[4-(1H-imidazol-1-yl)phenyl]-6-methyl-2-oxo-3- pyridinecarbonitriles and related compounds. Synthesis and inotropic activity” (J Med Chem, 1987)

Tests used:
Canis familiaris [1] = assay: Heart rate (HR) in an acutely instrumented anesthetized dog model at 0.003 mg/kg intravenous dose; assay type: functional, Canis lupus familiaris
In short: (§1)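 Adult mongrel dogs of either sex, anesthetized with pentobarbital 35 mg/kg IV and maintained by infusion at 5 mg/kg per h. Control data collected for 30 min. Drug given IV in saline (or dilute HCl/NaOH diluted with saline), 0.1 mL/kg over 1 min. Ascending doses, usually half-log apart, 10-30 min between doses, one compound per dog. Recorded LV dP/dtmax, heart rate and aortic pressure as % change from control.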

Canis familiaris [2] = assay: Mean arterial blood pressure (MABP) in an acutely instrumented anesthetized dog model at 0.1 mg/kg intravenous dose; assay type: functional, Canis lupus familiaris; in short: as §1
Canis familiaris [3] = assay: Mean arterial blood pressure (MABP) in an acutely instrumented anesthetized dog model at 0.001 mg/kg intravenous dose; assay type: functional, Canis lupus familiaris; in short: as §1
Canis familiaris [4] = assay: Myocardial contractility in an acutely instrumented anesthetized dog model at 0.03 mg/kg intravenous dose; assay type: functional, Canis lupus familiaris, Myocardium; in short: as §1
Canis familiaris [5] = assay: Mean arterial blood pressure (MABP) in an acutely instrumented anesthetized dog model at 0.01 mg/kg intravenous dose; assay type: functional, Canis lupus familiaris; in short: as §1
Canis familiaris [6] = assay: Myocardial contractility in an acutely instrumented anesthetized dog model at 0.01 mg/kg intravenous dose; assay type: functional, Canis lupus familiaris, Myocardium; conditions: dose 0.1 mg/kg, in the assay text read “0.1 mg/kg” for “0.01 mg/kg”; in short: as §1
Canis familiaris [7] = assay: Myocardial contractility in conscious dog model after 34-40 minutes at 1 mg/kg oral administration, activity >4 hr; assay type: functional, Canis lupus familiaris, Myocardium
In short: (§2)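 Conscious, fasted adult mongrel dogs with surgically implanted devices for ECG, aortic pressure and flow, and LV pressure. Drug given by gavage as a solution or suspension, in single or multiple doses. Contractility recorded as % increase 34-40 min after dosing, with duration of response noted. Mean ± SEM; Student's t test, p < 0.05.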

Canis familiaris [8] = assay: Myocardial contractility in conscious dog model after 34-40 minutes at […] oral administration, activity >3 hr (p<0.05); assay type: functional, Canis lupus familiaris, Myocardium
Canis familiaris [9] = assay: Myocardial contractility in conscious dog model after 34-40 minutes at 0.1 mg/kg oral administration, range 5-10; assay type: functional, Canis lupus familiaris, Myocardium; in short: as §2
Canis familiaris [10] = assay: Heart rate (HR) in an acutely instrumented anesthetized dog model at 0.03 mg/kg intravenous dose; assay type: functional, Canis lupus familiaris; in short: as §1
Canis familiaris [11] = assay: Myocardial contractility in an acutely instrumented anesthetized dog model at 0.001 mg/kg intravenous dose; assay type: functional, Canis lupus familiaris, Myocardium; in short: as §1
Canis familiaris [12] = assay: Heart rate (HR) in an acutely instrumented anesthetized dog model at 0.001 mg/kg intravenous dose; assay type: functional, Canis lupus familiaris; in short: as §1
Canis familiaris [13] = assay: Heart rate (HR) in an acutely instrumented anesthetized dog model at 0.1 mg/kg intravenous dose; assay type: functional, Canis lupus familiaris; in short: as §1
Canis familiaris [14] = assay: Heart rate (HR) in an acutely instrumented anesthetized dog model at 0.01 mg/kg intravenous dose; assay type: functional, Canis lupus familiaris; in short: as §1
Canis familiaris [15] = assay: Mean arterial blood pressure (MABP) in an acutely instrumented anesthetized dog model at 0.003 mg/kg intravenous dose; assay type: functional, Canis lupus familiaris; in short: as §1
Canis familiaris [16] = assay: Mean arterial blood pressure (MABP) in an acutely instrumented anesthetized dog model at 0.03 mg/kg intravenous dose; assay type: functional, Canis lupus familiaris; in short: as §1
Canis familiaris [17] = assay: Myocardial contractility in conscious dog model after 34-40 minutes at 1 mg/kg oral administration, activity 3-4 hr (p<0.05); assay type: functional, Canis lupus familiaris, Myocardium; in short: as §2
Canis familiaris [18] = assay: Change from control in mean arterial blood pressure (MABP) in an acutely instrumented anesthetized dog model at […] intravenous dose
Canis familiaris [19] = assay: Myocardial contractility in an acutely instrumented anesthetized dog model at […] intravenous dose; assay type: functional, Canis lupus familiaris, Myocardium
Canis familiaris [20] = assay: Myocardial contractility in an acutely instrumented anesthetized dog model at 1 mg/kg intravenous dose; assay type: functional, Canis lupus familiaris, Myocardium; in short: as §1
Canis familiaris [21] = assay: Mean arterial blood pressure (MABP) in an acutely instrumented anesthetized dog model at 1 mg/kg intravenous dose; assay type: functional, Canis lupus familiaris; in short: as §1
Canis familiaris [22] = assay: Heart rate (HR) in an acutely instrumented anesthetized dog model at […] intravenous dose; assay type: functional, Canis lupus familiaris
Canis familiaris [23] = assay: Heart rate (HR) in an acutely instrumented anesthetized dog model at 1 mg/kg intravenous dose; assay type: functional, Canis lupus familiaris; in short: as §1
[24] = dose 0.01 mg/kg, in the assay text read “0.01 mg/kg” for “0.001 mg/kg”

SMILES | MABP change from control (Canis familiaris [2]) [%] | Change from Control (LV dp/dt) (Canis familiaris [4]) [%] | MABP change from control (Canis familiaris [5]) [%] | Change from Control (LV dp/dt) (Canis familiaris [6]) [%] | HR change from control (Canis familiaris [10]) [%] | Change from Control (LV dp/dt) (Canis familiaris [11]; [24]) [%] | HR change from control (Canis familiaris [13]) [%] | HR change from control (Canis familiaris [14]) [%] | MABP % change from control (Canis familiaris [16]) | MABP change from control (Canis familiaris [18]) [%] | Change from Control (LV dp/dt) (Canis familiaris [19]) [%] | Change from Control (LV dp/dt) (Canis familiaris [20]) [%] | MABP change from control (Canis familiaris [21]) [%] | HR change from control (Canis familiaris [22]) [%] | HR change from control (Canis familiaris [23]) [%] | further results
Cc1nc(O)c(C#N)cc1-c1ccc(-n2ccnc2)cc1 | -9.7 | 122.7 | 0.75 | 154 | 14 | 50.3 | 34.7 | 4.5 | -2.2 | – | – | – | – | – | – | HR change from control (Canis familiaris [1]): 3%; MABP (Canis familiaris [3]): -1; Increase contractility (Canis familiaris [7]): 75%; Increase contractility (Canis familiaris [8]): 35%; Increase contractility (Canis familiaris [9]): 10%; Change from Control (LV dp/dt) (Canis familiaris [11]): 4.5%; HR change from control (Canis familiaris [12]): 1%; MABP change from control (Canis familiaris [15]): 1.7%
Cc1[nH]c(=O)c(C#N)cc1-c1ccncc1 [MILRINONE] | -13 | 77.5 | -2 | 113 | 13.5 | 30.5 | 27 | 3 | -8 | -19.9 | 142.5 | 148.5 | -36.9 | 39.2 | 48.5 | Increase contractility (Canis familiaris [17]): 45%
Cc1c(-c2ccc(-n3ccnc3)cc2)cc(C#N)c(=O)n1C | 2 | 10 | 2 | 16 | 0 | 8 | 3 | 1 | 1 | 1.5 | 18 | 39 | 0.5 | 2 | 3 | –
